Screening data from PubChem BioAssay.
OX1R antag-1 = antagonists of human orexin 1 receptor; O43613; inhibition, % at 5 µM; actives 0.43% (n = 330,000); CHO/OX1R cells, Fluo-8 calcium fluorescence, orexin A; AID 434989;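 active = inhibition above its plate's threshold, mean inhibition of all tested compounds on the plate plus 3 SD, cut at about 37% in these data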;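 note: 0% = orexin A challenge wells and 100% = SB-334867-A antagonist wells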
Target sequence (O43613 whole entry, looked up): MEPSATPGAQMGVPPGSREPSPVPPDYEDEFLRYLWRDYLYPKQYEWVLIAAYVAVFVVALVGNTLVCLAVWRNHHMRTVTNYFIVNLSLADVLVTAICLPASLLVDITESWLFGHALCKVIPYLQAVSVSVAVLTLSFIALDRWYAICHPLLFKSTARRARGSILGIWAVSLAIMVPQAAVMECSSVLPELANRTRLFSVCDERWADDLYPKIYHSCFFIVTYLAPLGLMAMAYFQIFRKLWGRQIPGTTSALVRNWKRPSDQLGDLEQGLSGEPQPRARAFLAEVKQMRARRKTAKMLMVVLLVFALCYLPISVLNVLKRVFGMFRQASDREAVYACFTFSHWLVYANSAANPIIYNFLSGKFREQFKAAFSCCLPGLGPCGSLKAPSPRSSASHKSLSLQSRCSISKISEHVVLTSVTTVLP
CHO parental Ca = counter-screen for OX1R antagonists: effect in parental CHO cells; parental CHO-K1, ATP-induced calcium, Fluo-8 fluorescence; inhibition, % at 5.6 µM; actives 0.63% (n = 330,000);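 active = inhibition above that plate's mean sample inhibition plus 3 SD, cut at about 26% in these data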;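 note: 0% = ATP-challenged DMSO wells and 100% = DMSO wells without ATP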
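material = parental CHO cells | also added = ATP as calcium-mobilizing challenge | dosing = single point at 5.6 µM | detection = intracellular calcium via Fluo-8 no-wash fluorescent dye | read-out = % inhibition | benchmarks = low control ATP plus DMSO, high control DMSO only | repeats = one well per compound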
OX1R antag-2 = antagonists of human orexin 1 receptor (OX1R). O43613. OX1R-expressing cells, FRET antagonist read-out. inhibition, % at 6.6 µM. actives 1.8% (n = 330,000). AID 485270; in the data active = inhibition mostly above about 38%, no sharp cut-off; inactive = mostly below about 40%;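 note: 0% = agonist challenge alone and 100% = reference antagonist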
NTR1 agonist = NTR1 (human) agonism. P30989. NTR1-U2OS beta-arrestin-GFP spot imaging, agonist mode. activation, % at 20 µM. actives 0.17% (n = 330,000);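 active = activation at or above 40% of the spot to cytoplasm intensity ratio, with at least 20 cells analyzed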;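 note: 0% = DMSO without peptide and 100% = 100 nM NTR1 peptide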
TAAR1 ag = agonists of human TAAR1. Q96RJ0. activation, % at 3 µM. CHO RD-HGA16 TAAR1, Fluo-8 calcium fluorescence; vehicle wells 0%, saturating PEA agonist 100%. actives 0.99% (n = 360,000);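 active = activation above the mean activation of all test compounds in the run plus 3 SD, cut at about 38% in these data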
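System: CHO RD-HGA16 cells carrying human TAAR1 plus Gα16; Incubation: 17-24 h seeding, 75 min 37 °C dye, 30 min RT; Measured by: Fluo-8 fluorescence, 5 s baseline then 140 s kinetic read; Control set: DMSO and PEA EC100; Replication: single well for each compound.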
TAAR1 antag = human TAAR1 antagonism; inhibition, % at 3 µM; CHO RD-HGA16 TAAR1, Fluo-8 calcium fluorescence, antagonist; actives 1.5% (n = 360,000); Q96RJ0; AID 624466;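 active = inhibition above a per-plate cutoff, the mean inhibition of test compounds on that plate plus 3 SD, cut at about 49% in these data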;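 note: 0% = DMSO plus EC80 beta-PEA response and 100% = DMSO alone without agonist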
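Test system: hTAAR1-expressing CHO RD-HGA16 cells, Gα16-coupled; Probe or stimulus: EC80 β-phenethylamine stimulus; Compound dosing: single nominal final test compound concentration of 3 µM; Timing: 140 s kinetic read after compound, 140 s after agonist; Signal: Fluo-8 calcium-sensitive fluorescence; Measure: % inhibition of agonist calcium response; Controls: DMSO and EC80 PEA controls.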
TAAR1 ag confirm = human TAAR1 agonism, confirmed. CHO RD-HGA16 TAAR1, Fluo-8 calcium fluorescence; scaled: DMSO 0%, maximal phenethylamine 100%. actives 82% (n = 2,400). activation, % at 3 µM. shares compounds with TAAR1 ag;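 active = activation above a cutoff set at the run's mean compound activation plus 3 SD, cut at about 39% in these data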
Ga16 nonsel ag = nonselective agonist in parental cells, TAAR1 agonist counter-screen; shares compounds with TAAR1 ag; CHO-Ga16 parental, Fluo-8 calcium fluorescence; normalized to maximal ATP response, DMSO zero; activation, % at 3 µM; actives 50% (n = 2,400);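 active = activation above the run cutoff, the mean activation over all tested wells plus 3 SD, cut at about 12% in these data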;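 note: 0% = DMSO wells and 100% = maximal ATP response on the peak over basal ratio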
TAAR1 desensitize = counter-screen for human TAAR1 agonists: agonists that desensitize TAAR1. inhibition, % at 3 µM. CHO RD-HGA16 hTAAR1, Fluo-8 calcium, beta-PEA response inhibition. actives 46% (n = 2,400). shares compounds with TAAR1 ag;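 active = inhibition above the run cutoff, the mean inhibition of all test compounds plus 3 SD, cut at about 49% in these data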;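 note: beta-PEA stimulus applied at its EC80; loss of beta-PEA calcium signal after compound pretreatment read as receptor desensitization; 0% = DMSO with beta-PEA at EC80 and 100% = DMSO alone without agonist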
Ga16 antag count = counter-screen for TAAR1 agonists: nonselective Ga16 antagonists. shares compounds with TAAR1 ag. CHO-Ga16 ATP-induced calcium, Fluo-8 fluorescence. inhibition, % at 3 µM. actives 39% (n = 2,400);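 active = inhibition above the plate's mean compound inhibition plus 3 SD, computed per plate, cut at about 22% in these data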;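 note: 0% = EC80 ATP with DMSO and 100% = DMSO wells without ATP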
Numbers without * were called inactive; · = no result given. Most compounds without a hit are left out; they make up all but 4% or so of the library.

SMILES	OX1R antag-1	CHO parental Ca	OX1R antag-2	NTR1 agonist	TAAR1 ag	TAAR1 antag	TAAR1 ag confirm	Ga16 nonsel ag	TAAR1 desensitize	Ga16 antag count
O=C(O)/C=C/C(=O)NCCc1cccc(Cl)c1	-5.2	-7.8	9.0	-0.5	69.3*	75.7*	92.9*	7.9	96.4*	6.3
COC(=O)COc1ccc2oc(=O)cc(-c3cc4cccc(OC)c4o3)c2c1	1.0	-7.0	18.2	1.9	3.7	9.0	·	·	·	·
N=c1c2c(-c3ccccc3)c(-c3ccccc3)n(Cc3ccccc3)c2ncn1CCCn1ccnc1	-11.4	-31.4	12.9	34.3	61.0*	-18.8	49.4*	14.6*	10.2	12.8
CCOC(=O)C1(CC2CCCCO2)CCN(Cc2cc3ccccc3[nH]2)CC1 (stereo unspecified)	52.5*	36.3*	8.7	0.0	148.6*	104.8*	113.8*	97.9*	103.8*	95.2*
COc1ccccc1CCNC(=O)C(=O)NCC1OCCN1S(=O)(=O)c1ccccc1 (stereo unspecified)	-11.5	-5.4	27.8	-0.5	47.4*	5.2	69.3*	0.8	34.2	4.6
CN(C)c1ccc(C#Cc2ccc3cc(CCCO)oc(=O)c3c2)cc1	-2.8	-3.5	0.0	2.4	10.9	3.4	·	·	·	·
O=C1NC2(CCCCCC2)C(=O)N1Cc1cccc(Cl)c1	-13.5	-17.2	7.3	2.5	-0.5	7.8	·	·	·	·
COc1ccc(Cl)cc1C(=O)O/N=C(\N)c1ccc(Cl)cc1	2.8	-2.2	7.6	12.2	-1.9	12.1	·	·	·	·
Cc1ccc(/C(C#N)=C\c2ccc(N3CCOCC3)o2)cc1	-22.0	-10.6	7.9	2.3	14.2	24.3	·	·	·	·
c1ccc(CCNC2=NCCS2)cc1	-17.2	-3.2	10.3	0.0	49.5*	3.0	74.8*	0.9	27.6	8.4
Cc1cc2c(nc1C)CCCN2S(=O)(=O)c1ccc(F)cc1	·	·	·	·	-1.2	1.2	·	·	·	·
O=C(NCc1ccco1)c1sc(=S)n2c1[nH]c(=O)c1ccccc12	8.1	-6.2	49.8*	4.9	75.2*	35.7	38.1*	23.2*	14.9	17.5
Cc1cc(C(=O)Cn2cncn2)c(C)n1CCc1ccc(F)cc1	-11.7	-8.8	26.8	0.7	30.8	2.7	·	·	·	·
C[C@@H]1CN([C@H](C)CO)C(=O)c2c(c3ccccc3n2C)-c2ccccc2CO[C@@H]1CN(C)C(=O)CCN(C)C	·	·	·	·	0.2	-16.9	·	·	·	·
CN(C)CCOC1(Cc2ccc(F)cc2)CCC(C(C)(C)C)CC1 (stereo unspecified)	·	·	·	·	56.0*	24.9	50.6*	34.3*	33.5	23.1*
Cc1cccc(C(=O)NC(NCCc2ccccc2)C(Cl)(Cl)Cl)c1 (stereo unspecified)	-19.1	-26.7	29.1	-0.6	79.6*	61.5*	68.8*	-0.8	47.5	3.8
C=CC[C@@H](CC(=O)N[C@@H](CO)Cc1ccccc1)C(=O)NC[C@@H](OC(=O)[C@@H](CC=C)Cc1ccc(F)cc1)c1ccccc1	-12.0	-5.4	3.3	2.1	11.2	6.1	·	·	·	·
O=C(Nc1cccc(OCC(=O)N2CCOCC2)c1)c1cccc([N+](=O)[O-])c1	-9.5	-7.8	24.0	0.3	0.9	0.0	·	·	·	·
Fc1cccc2sc(Nc3nc4cc5c(cc4s3)OCCO5)nc12	24.8	-13.3	48.2	0.5	12.2	11.6	·	·	·	·
COc1ccc(C(=O)NC(=S)NNC(=O)c2ccncc2)cc1Br	-1.9	1.0	6.1	-1.2	60.4*	14.0	34.8	32.2*	22.5	18.2
Cc1cccc(NS(=O)(=O)c2cccc3nsnc23)c1	-4.2	6.9	31.3	0.1	8.9	-12.6	·	·	·	·
